Results as given in ChEMBL document CHEMBL1921796, “Synthesis of 6-(het) ary Xylocydine analogues and evaluating their inhibitory activities of CDK1 and CDK2 in vitro” (Bioorg Med Chem, 2011).
pIC50: −log10 of the molar value.

Tests used:
[1] = biological target: Cyclin-dependent kinase 1/cyclin B1 (Homo sapiens, UniProt P06493+P14635); assay: (§1) Inhibition of CDK1/Cyclin B in human HeLa cell extracts using histone H1 as substrate preincubated for 30 mins before substrate addition measured after 15 mins by autoradiography; assay type: protein-complex assay; details: hela
Procedure, shortened: (§2)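 HeLa cells seeded for 24 h, then given 80 nM paclitaxel in DMEM with 5% newborn calf serum for 12 h. 200 µg extract immunoprecipitated with anti-CDK1 antibody, 6 h at 4 °C, and washed.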

[2] = biological target: Cyclin-dependent kinase 2/cyclin A (Homo sapiens, UniProt P24941+P20248+P78396); assay: (§3) Inhibition of CDK2/Cyclin A2 in human HeLa cell extracts using histone H1 as substrate preincubated for 30 mins before substrate addition measured after 15 mins by autoradiography; assay type: protein-complex assay; details: hela
Procedure, shortened: (§4)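 CDK2 immunoprecipitated (6 h, 4 °C) from 200 µg extract of HeLa cells seeded 24 h and then given 50 µg/ml etoposide in DMEM with 5% newborn calf serum for 12 h. After washing, kinase preincubated 30 min with 0–200 µM inhibitor.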

[3] = biological target: Cyclin-dependent kinase 1/cyclin B1 (Homo sapiens, UniProt P06493); assay: as §1; assay type: protein-complex assay; procedure, shortened: as §2
[4] = biological target: Cyclin-dependent kinase 2/cyclin A (Homo sapiens, UniProt P24941); assay: as §3; assay type: protein-complex assay; procedure, shortened: as §4
HeLa [5] = assay: Cell cycle arrest in human HeLa cells assessed as accumulation at G1/S phase at 6.25 uM after 72 hrs by DAPI staining-based FACS analysis (reference value: 86.27%); assay type: functional
HeLa [6] = assay: Cell cycle arrest in human HeLa cells assessed as accumulation at G1/S phase at 12.5 uM after 72 hrs by DAPI staining-based FACS analysis (reference value: 86.27%); assay type: functional
HeLa [7] = assay: Cell cycle arrest in human HeLa cells assessed as accumulation at G2 phase at 12.5 uM after 72 hrs by DAPI staining-based FACS analysis (reference value: 13.73%); assay type: functional
HeLa [8] = assay: Cell cycle arrest in human HeLa cells assessed as accumulation at G2 phase at 6.25 uM after 72 hrs by DAPI staining-based FACS analysis (reference value: 13.73%); assay type: functional

Sequence of Cyclin-dependent kinase 1/cyclin B1 (Homo sapiens, UniProt P06493+P14635) (P06493 whole entry): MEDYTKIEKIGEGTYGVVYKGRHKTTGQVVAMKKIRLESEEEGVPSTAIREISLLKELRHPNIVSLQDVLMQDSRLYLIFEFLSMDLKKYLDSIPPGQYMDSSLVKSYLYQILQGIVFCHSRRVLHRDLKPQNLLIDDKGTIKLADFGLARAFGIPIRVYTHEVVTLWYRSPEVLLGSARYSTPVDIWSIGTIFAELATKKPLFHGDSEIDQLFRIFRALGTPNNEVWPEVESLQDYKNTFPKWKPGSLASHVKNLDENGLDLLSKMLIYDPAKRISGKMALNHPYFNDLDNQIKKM
Sequence of Cyclin-dependent kinase 1/cyclin B1 (Homo sapiens, UniProt P06493+P14635) (P14635 whole entry): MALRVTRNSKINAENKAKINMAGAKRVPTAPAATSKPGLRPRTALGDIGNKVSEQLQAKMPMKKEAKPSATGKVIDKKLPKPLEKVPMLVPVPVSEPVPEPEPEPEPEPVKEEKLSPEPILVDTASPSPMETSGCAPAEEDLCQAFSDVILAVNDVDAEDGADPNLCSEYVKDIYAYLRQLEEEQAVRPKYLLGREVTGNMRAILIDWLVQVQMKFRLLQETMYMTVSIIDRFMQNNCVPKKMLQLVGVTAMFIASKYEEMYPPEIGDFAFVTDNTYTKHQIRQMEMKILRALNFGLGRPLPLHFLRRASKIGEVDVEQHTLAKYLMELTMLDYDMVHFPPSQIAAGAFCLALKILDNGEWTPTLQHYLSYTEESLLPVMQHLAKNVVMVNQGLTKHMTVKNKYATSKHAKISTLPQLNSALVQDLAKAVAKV
Sequence of Cyclin-dependent kinase 1/cyclin B1 (Homo sapiens, UniProt P06493) (P06493 whole entry): as the sequence (P06493 whole entry) above
Sequence of Cyclin-dependent kinase 1/cyclin B1 (Homo sapiens, UniProt P06493) (P14635 whole entry, further chain): as the sequence (P14635 whole entry) above

Structure (SMILES): Cc1ccc(-c2c(C(N)=O)c3c(N)ncnc3n2[C@H]2O[C@@H](CO)[C@@H](O)[C@@H]2O)cc1
- IC50 [1]: Not Active
- IC50 [2]: Not Active

Structure (SMILES): NC(=O)c1c(Br)n([C@H]2O[C@@H](CO)[C@@H](O)[C@@H]2O)c2ncnc(N)c12 [XYLOCYDINE]
- pIC50 [3]: 8.85
- pIC50 [4]: 7.21

Structure (SMILES): NC(=O)c1c(-c2ccc(Br)s2)n([C@H]2O[C@@H](CO)[C@@H](O)[C@@H]2O)c2ncnc(N)c12
- IC50 [1]: Not Active
- IC50 [2]: Not Active

Structure (SMILES): COc1ccc(-c2c(C(N)=O)c3c(N)ncnc3n2[C@H]2O[C@@H](CO)[C@@H](O)[C@@H]2O)cc1
- IC50 [1]: Not Active
- IC50 [2]: Not Active

Structure (SMILES): NC(=O)c1c(-c2cccc(Br)c2)n([C@H]2O[C@@H](CO)[C@@H](O)[C@@H]2O)c2ncnc(N)c12
- IC50 [1]: Not Active
- IC50 [2]: Not Active

Structure (SMILES): N#Cc1c(-c2ccco2)n([C@H]2O[C@@H](CO)[C@@H](O)[C@@H]2O)c2ncnc(N)c12
- Activity (HeLa [5]): 85.13%
- Activity (HeLa [6]): 92.74%
- Activity (HeLa [7]): 7.26%
- pIC50 [3]: < 4.00
- Activity (HeLa [8]): 14.87%
- pIC50 [4]: 5.32

Structure (SMILES): N#Cc1c(-c2ccc(Br)s2)n([C@H]2O[C@@H](CO)[C@@H](O)[C@@H]2O)c2ncnc(N)c12
- Activity (HeLa [5]): 86.83%
- Activity (HeLa [6]): 99.79%
- Activity (HeLa [7]): 0.22%
- pIC50 [3]: < 4.00
- Activity (HeLa [8]): 13.17%
- pIC50 [4]: 4.26

Structure (SMILES): NC(=O)c1c(-c2ccco2)n([C@H]2O[C@@H](CO)[C@@H](O)[C@@H]2O)c2ncnc(N)c12
- IC50 [1]: Not Active
- IC50 [2]: Not Active

Structure (SMILES): Cc1ccc(-c2c(C#N)c3c(N)ncnc3n2[C@H]2O[C@@H](CO)[C@@H](O)[C@@H]2O)cc1
- IC50 [1]: Not Active
- IC50 [2]: Not Active

Structure (SMILES): CC(C)(C)c1ccc(-c2c(C(N)=O)c3c(N)ncnc3n2[C@H]2O[C@@H](CO)[C@@H](O)[C@@H]2O)cc1
- IC50 [1]: Not Active
- IC50 [2]: Not Active

Structure (SMILES): COc1ccc(-c2c(C#N)c3c(N)ncnc3n2[C@H]2O[C@@H](CO)[C@@H](O)[C@@H]2O)cc1
- IC50 [1]: Not Active
- IC50 [2]: Not Active

Structure (SMILES): N#Cc1c(-c2ccc(Br)cc2)n([C@H]2O[C@@H](CO)[C@@H](O)[C@@H]2O)c2ncnc(N)c12
- IC50 [1]: Not Active
- IC50 [2]: Not Active

Structure (SMILES): NC(=O)c1c(-c2ccc[nH]2)n([C@H]2O[C@@H](CO)[C@@H](O)[C@@H]2O)c2ncnc(N)c12
- IC50 [1]: Not Active
- IC50 [2]: Not Active

Structure (SMILES): NC(=O)c1c(-c2ccc(Br)cc2)n([C@H]2O[C@@H](CO)[C@@H](O)[C@@H]2O)c2ncnc(N)c12
- IC50 [1]: Not Active
- IC50 [2]: Not Active

Structure (SMILES): COc1cccc(-c2c(C(N)=O)c3c(N)ncnc3n2[C@H]2O[C@@H](CO)[C@@H](O)[C@@H]2O)c1
- IC50 [1]: Not Active
- IC50 [2]: Not Active

Structure (SMILES): CC(C)(C)c1ccc(-c2c(C#N)c3c(N)ncnc3n2[C@H]2O[C@@H](CO)[C@@H](O)[C@@H]2O)cc1
- IC50 [1]: Not Active
- IC50 [2]: Not Active

Structure (SMILES): N#Cc1c(-c2cccc(Br)c2)n([C@H]2O[C@@H](CO)[C@@H](O)[C@@H]2O)c2ncnc(N)c12
- IC50 [1]: Not Active
- IC50 [2]: Not Active

Structure (SMILES): NC(=O)c1c(-c2cccs2)n([C@H]2O[C@@H](CO)[C@@H](O)[C@@H]2O)c2ncnc(N)c12
- IC50 [1]: Not Active
- IC50 [2]: Not Active

Structure (SMILES): N#Cc1c(-c2cccs2)n([C@H]2O[C@@H](CO)[C@@H](O)[C@@H]2O)c2ncnc(N)c12
- Activity (HeLa [5]): 96.3%
- Activity (HeLa [6]): 99.87%
- Activity (HeLa [7]): 0.13%
- pIC50 [3]: < 4.00
- Activity (HeLa [8]): 3.7%
- pIC50 [4]: 5.34

Structure (SMILES): N#Cc1c(Br)n([C@H]2O[C@@H](CO)[C@@H](O)[C@@H]2O)c2ncnc(N)c12
- IC50 [1]: Not Active
- IC50 [2]: Not Active

Structure (SMILES): COc1cccc(-c2c(C#N)c3c(N)ncnc3n2[C@H]2O[C@@H](CO)[C@@H](O)[C@@H]2O)c1
- IC50 [1]: Not Active
- IC50 [2]: Not Active

Structure (SMILES): N#Cc1c(-c2ccc[nH]2)n([C@H]2O[C@@H](CO)[C@@H](O)[C@@H]2O)c2ncnc(N)c12
- IC50 [1]: Not Active
- IC50 [2]: Not Active
